# Measurements collected from several papers.
# Compare with care: the assays were run in different laboratories.
# Organism: Trypanosoma cruzi
# Read-out: parasite growth
SMILES,test,system,setting,IC50
Fc1ccccc1-c1nc(N2CCC(c3ccccn3)C2)c2ccccc2n1 (stereo not drawn),imaging,U2OS,"intracellular, amastigote",5.37 µM
O=C(Cn1ccnc1[N+](=O)[O-])NCc1ccccc1,,,epimastigote,23 µM
CCCCCCCCCCCCCC#CC(=O)O,,rat Myoblast,"intracellular, amastigote",80 µM
CC1CS(=O)(=O)CCN1/N=C/c1ccc([N+](=O)[O-])o1 (stereo not drawn),,,epimastigote,2.4 µM
CCCCCCCCCCCCCC#CC(=O)O,,"rat Myoblast, TULAHUEN","intracellular, amastigote",20.2 µg/mL
"C[Si](C)(C)c1cc(C(=O)[C@H](Cc2ccccc2)NC(=O)[C@H](Cc2ccccc2)NC(=O)N2CCOCC2)no1 (single isomer, unassigned)",,TULAHUEN,"intracellular, amastigote",> 64 µM
O=C(Cn1ccnc1[N+](=O)[O-])NCc1ccccc1,,TULAHUEN,"intracellular, amastigote",1.2 µM
COc1ccc(Nc2nc(-c3cccnc3)nc3ccccc23)cc1,imaging,U2OS,"intracellular, amastigote",6.33 µM
O=C(Nc1ccc2c(c1)B(O)OC2)Nc1ccc(F)c(C(F)(F)F)c1,,TULAHUEN,"intracellular, amastigote",6.6 µM
"O=C(N[C@@H](Cc1ccccc1)C(=O)c1cc(-c2ccccc2)on1)[C@H](Cc1ccccc1)NC(=O)N1CCOCC1 (single isomer, unassigned)",,TULAHUEN,"intracellular, amastigote",> 64 µM
Oc1cccc(-c2nc(N3CCC(c4ccccn4)C3)c3ccccc3n2)c1 (stereo not drawn),imaging,U2OS,"intracellular, amastigote",4.22 µM
O=C(N[C@@H](Cc1ccccc1)C(=O)c1ncc(-c2ccccc2)s1)[C@H](Cc1ccccc1)NC(=O)N1CCOCC1,,TULAHUEN,"intracellular, amastigote",19.8 µM
c1ccc(CN2CCN(c3nc(-c4ccccn4)nc4ccccc34)CC2)cc1,imaging,U2OS,"intracellular, amastigote",3 µM
O=C(N[C@@H](Cc1ccccc1)C(=O)c1noc(-c2ccccc2)n1)[C@H](Cc1ccccc1)NC(=O)N1CCOCC1,,TULAHUEN,"intracellular, amastigote",27.7 µM
O=C(Cn1ccnc1[N+](=O)[O-])NCc1ccccc1,,"NIH3T3, TULAHUEN","96 h, intracellular, amastigote",1.12 µM
